Assay results collected from several papers.
Compare with care: the assays were run in different laboratories.
Target: Cytochrome P450 2C8 (CYP2C8, Homo sapiens, UniProt P10632)
Effect on: enzyme activity
Mode: inhibitor

Structure (SMILES) | assay | system | conditions | endpoint | value
COc1ccn2c(Nc3ccccc3F)c(-c3ccncn3)nc2c1 |  |  |  | IC50 | 1 µM
Cc1cc2c(F)c(Oc3ncnn4cc(OC[C@@H](C)O)c(C)c34)ccc2[nH]1 | fluorescence |  | 15 min | IC50 | 3.08 µM
C[C@@H](c1ccc2nccn2c1)n1nnc2ncc(-c3cnn(C)c3)nc21 |  | human, liver microsomes | pH 7.4 | IC50 | 16 µM
Ic1ccc(CSCn2ccnc2)cc1 |  |  | 30 min, pH 7.4 | IC50 | 0.566 µM
Cc1cc(C)c2c(c1)[C@@H](N(Cc1cc(C(F)(F)F)cc(C(F)(F)F)c1)c1nnn(C)n1)CCCN2C[C@H]1CC[C@H](C(=O)O)CC1 |  | human, liver microsomes | pH 7.4 | Ki | 1.3 µM
Cc1ccc2nc(-c3ccccc3)c(CNc3ccc(F)cc3)n2c1 |  |  |  | IC50 | 1 µM
CCc1cc(/C(C)=N/OCc2ccc(C3CCCCC3)c(C(F)(F)F)c2)ccc1CN1CC(C(=O)O)C1 |  | human, liver microsomes | 20 min | IC50 | > 1.1 µM
C=CC(=O)Nc1cc(Nc2nccc(Nc3cc(Cl)c(F)cc3C(C)(C)O)n2)c(OC)cc1N1CC[C@@H](N(C)C)C1 |  | human, liver microsomes |  | IC50 | > 30 µM
N#C[C@H](C[C@@H]1CCCNC1=O)NC(=O)[C@H](CC1CC1)NC(=O)c1cc2cccc(Cl)c2[nH]1 |  | human, liver microsomes |  | IC50 | 3.9 µM
NS(=O)(=O)NCCNc1nonc1C(=NO)Nc1ccc(F)c(Br)c1 |  |  |  | IC50 | > 10 µM
